Reference: ChEMBL document CHEMBL1148636, “Novel analogues of degarelix incorporating hydroxy-, methoxy-, and pegylated-urea moieties at positions 3, 5, 6 and the N-terminus. Part III” (J Med Chem, 2006)
Numbered stars: 1 amine (or outer) side, 2 acyl side, 3 side chain; on linkers, the order of the positions; unused ones are H or OH. Square brackets hold non-standard residues; d marks the D form. Side chains are listed from the residue outwards. Peptide text beside a SMILES is read from it. * marks the point of attachment. Dihydroorotyl(S) = O=C1C[C@@H](C(=O)*)NC(=O)N1; dPhe(4-NH2) = Nc1ccc(C[C@@H](N)C(=O)O)cc1; dPhe(4-Cl) = N[C@H](Cc1ccc(Cl)cc1)C(=O)O; Phe(4-NH2) = Nc1ccc(C[C@H](N)C(=O)O)cc1; d2Nal = N[C@H](Cc1ccc2ccccc2c1)C(=O)O; Lys(iPr) = CC(C)NCCCC[C@H](N)C(=O)O; NHCH2CH2OCH2CH2OEt = CCOCCOCCN*; d3Pal = N[C@H](Cc1cccnc1)C(=O)O; CO = O=C([*:1])[*:2]

Biological target: T1, Gonadotropin-releasing hormone receptor (Homo sapiens, UniProt P30968)
T1 sequence (P30968 whole entry): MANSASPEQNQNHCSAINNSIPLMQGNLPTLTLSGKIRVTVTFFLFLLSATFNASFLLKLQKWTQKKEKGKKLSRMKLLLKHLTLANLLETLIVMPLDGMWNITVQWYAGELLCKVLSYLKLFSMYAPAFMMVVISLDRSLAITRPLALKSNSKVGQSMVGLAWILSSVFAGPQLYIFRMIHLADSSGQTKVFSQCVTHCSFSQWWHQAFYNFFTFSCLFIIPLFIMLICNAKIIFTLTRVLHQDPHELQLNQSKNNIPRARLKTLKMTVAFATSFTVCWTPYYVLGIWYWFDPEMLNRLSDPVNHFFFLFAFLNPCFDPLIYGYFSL
Assay: Antagonist activity at human GnRH receptor expressed in HEK293 cells as inhibition of GnRH-induced LH secretion by reporter gene assay
Assay type: functional, cell-based
Method in brief: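 HEK293 cells stably expressing cloned human GnRH receptor plus luciferase reporter under LH alpha subunit promoter; plated 5 × 10^4 cells/well, overnight 37 °C. Compounds in 1% DMSO, 11 half-log concentrations in duplicate, 10 min preincubation, then GnRH 1 nM final, ≥5 h at 37 °C; luminescence read. Percent of control fitted to IC50; geometric mean of ≥2 independent experiments.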

| Compound | IC50 [nM] |
| --- | --- |
| CONC(=O)NCC[C@@H](NC(=O)[C@@H](Cc1ccc(Cl)cc1)NC(=O)[C@@H](Cc1ccc2ccccc2c1)NC(C)=O)C(=O)N[C@@H](CO)C(=O)N[C@@H](Cc1ccc(NC(=O)[C@@H]2CC(=O)NC(=O)N2)cc1)C(=O)N[C@H](Cc1ccc(NC(N)=O)cc1)C(=O)N[C@@H](CC(C)C)C(=O)N[C@@H](CCCCNC(C)C)C(=O)N1CCC[C@H]1C(=O)N[C@H](C)C(N)=O | 1.69 |
| CC(=O)N[C@H](Cc1ccc2ccccc2c1)C(=O)N[C@H](Cc1ccc(Cl)cc1)C(=O)N[C@H](CCNC(=O)NO)C(=O)N[C@@H](CO)C(=O)N[C@@H](Cc1ccc(NC(=O)[C@@H]2CC(=O)NC(=O)N2)cc1)C(=O)N[C@H](Cc1ccc(NC(N)=O)cc1)C(=O)N[C@@H](CC(C)C)C(=O)N[C@@H](CCCCNC(C)C)C(=O)N1CCC[C@H]1C(=O)N[C@H](C)C(N)=O | 2.68 |
| CONC(=O)NCC[C@@H](NC(=O)[C@@H](Cc1ccc(Cl)cc1)NC(=O)[C@@H](Cc1ccc2ccccc2c1)NC(C)=O)C(=O)N[C@@H](CO)C(=O)N[C@@H](Cc1ccc(NC(=O)NOC)cc1)C(=O)N[C@H](Cc1ccc(NC(=O)NOC)cc1)C(=O)N[C@@H](CC(C)C)C(=O)N[C@@H](CCCCNC(C)C)C(=O)N1CCC[C@H]1C(=O)N[C@H](C)C(N)=O | 1.49 |
| CCCCCCCC(=O)N[C@H](Cc1ccc2ccccc2c1)C(=O)N[C@H](Cc1ccc(Cl)cc1)C(=O)N[C@H](Cc1cccnc1)C(=O)N[C@@H](CO)C(=O)N[C@@H](Cc1ccc(NC(=O)NOC)cc1)C(=O)N[C@H](Cc1ccc(NC(N)=O)cc1)C(=O)N[C@@H](CC(C)C)C(=O)N[C@@H](CCCCNC(C)C)C(=O)N1CCC[C@H]1C(=O)N[C@H](C)C(N)=O | 4.17 |
| CC(=O)N[C@H](Cc1ccc2ccccc2c1)C(=O)N[C@H](Cc1ccc(Cl)cc1)C(=O)N[C@H](CNC(=O)NO)C(=O)N[C@@H](CO)C(=O)N[C@@H](Cc1ccc(NC(=O)[C@@H]2CC(=O)NC(=O)N2)cc1)C(=O)N[C@H](Cc1ccc(NC(N)=O)cc1)C(=O)N[C@@H](CC(C)C)C(=O)N[C@@H](CCCCNC(C)C)C(=O)N1CCC[C@H]1C(=O)N[C@H](C)C(N)=O | 3.46 |
| CCCC(=O)N[C@H](Cc1ccc2ccccc2c1)C(=O)N[C@H](Cc1ccc(Cl)cc1)C(=O)N[C@H](Cc1cccnc1)C(=O)N[C@@H](CO)C(=O)N[C@@H](Cc1ccc(NC(=O)NOC)cc1)C(=O)N[C@H](Cc1ccc(NC(N)=O)cc1)C(=O)N[C@@H](CC(C)C)C(=O)N[C@@H](CCCCNC(C)C)C(=O)N1CCC[C@H]1C(=O)N[C@H](C)C(N)=O | 1.46 |

Next, values leading:

| IC50 [nM] | Compound |
| --- | --- |
| 0.88 | CCOCCOCCNC(=O)Nc1ccc(C[C@@H](NC(=O)[C@H](Cc2ccc(NC(=O)[C@@H]3CC(=O)NC(=O)N3)cc2)NC(=O)[C@H](CO)NC(=O)[C@@H](Cc2cccnc2)NC(=O)[C@@H](Cc2ccc(Cl)cc2)NC(=O)[C@@H](Cc2ccc3ccccc3c2)NC(C)=O)C(=O)N[C@@H](CC(C)C)C(=O)N[C@@H](CCCCNC(C)C)C(=O)N2CCC[C@H]2C(=O)N[C@H](C)C(N)=O)cc1 (Ac-[d2Nal][dPhe(4-Cl)][d3Pal]S[Phe(4-NH2)](Dihydroorotyl(S))[dPhe(4-NH2)]([CO-NHCH2CH2OCH2CH2OEt])L[Lys(iPr)]P[dA]-NH2) |
| 0.8 | CC(=O)N[C@H](Cc1ccc2ccccc2c1)C(=O)N[C@H](Cc1ccc(Cl)cc1)C(=O)N[C@H](Cc1cccnc1)C(=O)N[C@@H](CO)C(=O)N[C@@H](Cc1ccc(NC(=O)[C@@H]2CC(=O)NC(=O)N2)cc1)C(=O)N[C@H](Cc1ccc(NC(=O)NO)cc1)C(=O)N[C@@H](CC(C)C)C(=O)N[C@@H](CCCCNC(C)C)C(=O)N1CCC[C@H]1C(=O)N[C@H](C)C(N)=O |
| 4.55 | CCOCCOCCNC(=O)Nc1ccc(C[C@@H](NC(=O)[C@H](Cc2ccc(NC(=O)[C@@H]3CC(=O)NC(=O)N3)cc2)NC(=O)[C@H](CO)NC(=O)[C@@H](Cc2cccnc2)NC(=O)[C@@H](Cc2ccc(Cl)cc2)NC(=O)[C@@H](Cc2ccc3ccccc3c2)NC(=O)NCCOCCOCC)C(=O)N[C@@H](CC(C)C)C(=O)N[C@@H](CCCCNC(C)C)C(=O)N2CCC[C@H]2C(=O)N[C@H](C)C(N)=O)cc1 |
